# PMC9796011 (Journal of Gastroenterology and Hepatology, 2022)
# What was measured:
# [1] = system: patients with biologic‐resistant CD; assay: Phase 2a trial: Crohn's disease activity index; format: in vivo, human; conditions: 10 + 15 ng/kg/min groups pooled, mean ± SD
# Summary of the method: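 Patients (n = 24) were randomized 1:1:1 in blocks of three to placebo or 10 or 15 ng/kg/min test compound, infused 8 h/day for 7 days alongside ongoing biologic. Doctors scored CDAI by questionnaire at baseline and at 4, 6, 8, 16 and 24 weeks. Response was a drop of ≥50 points; remission was CDAI ≤150. Changes are mean ± SD, compared by t-test/ANOVA and, over 0–24 weeks, by a mixed-effects model.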
# [2] = system: patients with biologic‐resistant CD; assay: CRP, fecal calprotectin and FIT; format: in vivo, human; conditions: CRP at 2, 4, 8 weeks; fecal calprotectin and FIT at 1 week; data not shown
# Summary of the method: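 Adults with biologic-resistant CD at 16 Japanese centres were randomized 1:1:1 to placebo or 10 or 15 ng/kg/min of test compound, infused 8 h/day for 7 days from the day of biologic dosing. CRP was measured at 2, 4 and 8 weeks. Stool was collected before dosing and on day 8 for fecal calprotectin (fluorescence enzyme immunoassay) and FIT by a commercial lab. Groups were compared by t-test and ANOVA with Fisher's test.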
# [3] = Plasma concentration of adrenomedullin; format: in vivo; conditions: human, intravenous
# Summary of the method: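 Blood was drawn before and at 4, 8 and 10 h after the start of the 8-h infusion (10 or 15 ng/kg/min) on days 1 and 7, and at 4 and 8 weeks. Test compound was measured by automated ELISA. Cmax and Tmax were read directly from the data; AUC was computed over 0–10 h. Values are mean ± SD.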
# [4] = system: patients with biologic‐resistant CD; assay: Safety evaluation: adverse events, vital signs; format: in vivo, human
# Summary of the method: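 All 24 patients, hospitalized for the 7-day infusion of placebo or 10 or 15 ng/kg/min test compound (8 h/day), were assessed for AEs and SAEs throughout the study. Vital signs, blood and urine tests and 12-lead ECG were taken at set times after dosing, with screening within 2 weeks before therapy. Patients with systolic BP <90 mmHg or pulse <45 bpm were excluded.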
# [5] = Trough level of infliximab; format: in vivo, human; conditions: CD patients; 4 and 8 weeks vs day 1
# Summary of the method: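 Serum was collected immediately before each biologic dose. Infliximab trough levels were measured by ELISA at a contract lab in patients given placebo or 10 or 15 ng/kg/min test compound, infused 8 h/day for 7 days starting on the day of biologic dosing; changes were assessed at 8 weeks.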
# [6] = system: Crohn's disease; conditions: cited from earlier work
compound,measurement,setting,value
CC[C@H](C)[C@H](NC(=O)[C@H](CCC(N)=O)NC(=O)[C@H](Cc1c[nH]cn1)NC(=O)[C@H](C)NC(=O)[C@H](CC(C)C)NC(=O)[C@H](CCCCN)NC(=O)[C@H](CCC(N)=O)NC(=O)[C@@H](NC(=O)[C@@H](NC(=O)[C@@H]1CSSC[C@H](NC(=O)CNC(=O)[C@H](Cc2ccccc2)NC(=O)[C@H](CO)NC(=O)[C@H](CCCNC(=N)N)NC(=O)[C@H](CC(C)C)NC(=O)CNC(=O)[C@H](CCC(N)=O)NC(=O)[C@H](Cc2ccccc2)NC(=O)[C@H](CC(N)=O)NC(=O)[C@H](CC(N)=O)NC(=O)[C@H](CCSC)NC(=O)[C@H](CO)NC(=O)[C@H](CCC(N)=O)NC(=O)[C@H](CCCNC(=N)N)NC(=O)[C@@H](N)Cc2ccc(O)cc2)C(=O)N[C@@H](CCCNC(=N)N)C(=O)N[C@@H](Cc2ccccc2)C(=O)NCC(=O)N[C@@H]([C@@H](C)O)C(=O)N1)[C@@H](C)O)C(C)C)C(=O)N[C@@H](Cc1ccc(O)cc1)C(=O)N[C@@H](CCC(N)=O)C(=O)N[C@@H](Cc1ccccc1)C(=O)N[C@H](C(=O)N[C@@H](CC(=O)O)C(=O)N[C@@H](CCCCN)C(=O)N[C@@H](CC(=O)O)C(=O)N[C@@H](CCCCN)C(=O)N[C@@H](CC(=O)O)C(=O)N[C@@H](CC(N)=O)C(=O)N[C@H](C(=O)N[C@@H](C)C(=O)N1CCC[C@H]1C(=O)N[C@@H](CCCNC(=N)N)C(=O)N[C@@H](CO)C(=O)N[C@@H](CCCCN)C(=O)N[C@H](C(=O)N[C@@H](CO)C(=O)N1CCC[C@H]1C(=O)N[C@@H](CCC(N)=O)C(=O)NCC(=O)N[C@@H](Cc1ccc(O)cc1)C(N)=O)[C@@H](C)CC)C(C)C)[C@@H](C)O [Adrenomedullin],Changes in CDAI,"[1]; 4 weeks, n = 16",−71 ± 83
same,Changes in CDAI,"[1]; 6 weeks, n = 14",−72 ± 67
same,Changes in CDAI (primary endpoint),"[1]; 8 weeks, n = 15",−81 ± 73
same,Changes in CDAI,"[1]; 16 weeks, n = 10",−61 ± 51
same,Changes in CDAI,"[1]; 24 weeks, n = 9",−81 ± 46
same,"Changes in CRP levels, fecal calprotectin and FIT versus placebo",[2],no differences
same,AUC(0-t),[3]; 10 ng/kg/min,0.247 ± 0.06 ng·h/mL
same,AUC(0-t),[3]; 15 ng/kg/min,0.441 ± 0.245 ng·h/mL
same,Cmax,[3]; 15 ng/kg/min,0.0653 ± 0.043 ng/mL
same,"Any adverse events, patients (%)","[4]; 10 ng/kg/min, 8 patients",7 (88%)
same,Deaths,"[4]; 10 ng/kg/min, 8 patients",0
same,"Decrease in body weight, patients (%)","[4]; 10 ng/kg/min, 8 patients",0
same,"Dehydration, patients (%)","[4]; 10 ng/kg/min, 8 patients",0
same,"Dizziness, patients (%)","[4]; 10 ng/kg/min, 8 patients",1 (13%)
same,"Fever up, patients (%)","[4]; 10 ng/kg/min, 8 patients",0
same,"Flushing, patients (%)","[4]; 10 ng/kg/min, 8 patients",1 (13%)
same,"Head discomfort, patients (%)","[4]; 10 ng/kg/min, 8 patients",0
same,"Headache, patients (%)","[4]; 10 ng/kg/min, 8 patients",3 (38%)
same,"Increase in transaminase level, patients (%)","[4]; 10 ng/kg/min, 8 patients",0
same,"Lumbago, patients (%)","[4]; 10 ng/kg/min, 8 patients",0
same,"Moderate to severe adverse events, patients (%)","[4]; 10 ng/kg/min, 8 patients",1 (13%)
same,"Nasopharyngitis, patients (%)","[4]; 10 ng/kg/min, 8 patients",1 (13%)
same,"Palpitation, patients (%)","[4]; 10 ng/kg/min, 8 patients",1 (13%)
same,"Rash, patients (%)","[4]; 10 ng/kg/min, 8 patients",1 (13%)
same,"Right bundle branch block, patients (%)","[4]; 10 ng/kg/min, 8 patients",0
same,"Serious adverse events, patients (%)","[4]; 10 ng/kg/min, 8 patients",0
same,"Vomiting, patients (%)","[4]; 10 ng/kg/min, 8 patients",0
same,"Any adverse events, patients (%)","[4]; 15 ng/kg/min, 8 patients",8 (100%)
same,Deaths,"[4]; 15 ng/kg/min, 8 patients",0
same,"Decrease in body weight, patients (%)","[4]; 15 ng/kg/min, 8 patients",0
same,"Dehydration, patients (%)","[4]; 15 ng/kg/min, 8 patients",1 (13%)
same,"Dizziness, patients (%)","[4]; 15 ng/kg/min, 8 patients",0
same,"Fever up, patients (%)","[4]; 15 ng/kg/min, 8 patients",3 (38%)
same,"Flushing, patients (%)","[4]; 15 ng/kg/min, 8 patients",1 (13%)
same,"Head discomfort, patients (%)","[4]; 15 ng/kg/min, 8 patients",1 (13%)
same,"Headache, patients (%)","[4]; 15 ng/kg/min, 8 patients",7 (88%)
same,"Increase in transaminase level, patients (%)","[4]; 15 ng/kg/min, 8 patients",1 (13%)
same,"Lumbago, patients (%)","[4]; 15 ng/kg/min, 8 patients",0
same,"Moderate to severe adverse events, patients (%)","[4]; 15 ng/kg/min, 8 patients",3 (38%)
same,"Nasopharyngitis, patients (%)","[4]; 15 ng/kg/min, 8 patients",2 (25%)
same,"Palpitation, patients (%)","[4]; 15 ng/kg/min, 8 patients",2 (25%)
same,"Rash, patients (%)","[4]; 15 ng/kg/min, 8 patients",1 (13%)
same,"Right bundle branch block, patients (%)","[4]; 15 ng/kg/min, 8 patients",1 (13%)
same,"Vomiting, patients (%)","[4]; 15 ng/kg/min, 8 patients",1 (13%)
same,Changes in blood pressure and pulse rate,"[4]; all groups, throughout the drug administration period, data not shown",did not observe any statistically significant changes
same,"Trough levels of biologics (infliximab, adalimumab) after AM administration",[5],did not change
Infliximab,Annual risk of loss of infliximab response,[6],13 % per patient‐year
